ChEMBL document CHEMBL5705888, “Substrate specificity and inhibitors of LRRK2, a protein kinase mutated in Parkinson's disease” (Biochem J, 2009)
Active and inactive are the calls of the source. The calls are words filed in the database; no cut-off is given here.

How the values were obtained:
[1] = target: Leucine-rich repeat serine/threonine-protein kinase 2 (Homo sapiens, UniProt Q5S007); assay: Inhibition of LRRK2 in human Flp-In-T-REx-293 cells harboring GFP-tagged constitutively active G14V-Rho mutant assessed as inhibition of ERM phosphorylation at 10 uM incubated for 1 hr in presence of LRRKtide by immunoblot analysis; format: cell-based
Outline: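 Flp-in T-REx cells carrying GFP-tagged G14V-Rho were left uninduced or induced with 1 μg/ml doxycycline. At 7 h, compound at 10 μM was added for 1 h. Cells were lysed in SDS lysis buffer, run on 4–12% gels and immunoblotted with pan-phospho-ERM antibody (1 μg/ml in milk/TBST containing 10 μg/ml LRRKtide).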

[2] = target: Ribosomal protein S6 kinase alpha-5 (Homo sapiens) (UniProt O75582); assay: Inhibition of MSK1 (unknown origin) at 1 uM incubated for 30 mins in presence of [gamma-33P]ATP by multidrop micro reagent based assay relative to control; values are per cent of control
[3] = target: Serine/threonine-protein kinase Chk2 (Homo sapiens) (UniProt O96017); assay: Inhibition of CHK2 (unknown origin) at 1 uM incubated for 30 mins in presence of [gamma-33P]ATP by multidrop micro reagent based assay relative to control; values are per cent of control
[4] = target: Maternal embryonic leucine zipper kinase (Homo sapiens) (UniProt Q14680); assay: Inhibition of MELK (unknown origin) at 1 uM incubated for 30 mins in presence of [gamma-33P]ATP by multidrop micro reagent based assay relative to control; values are per cent of control
[5] = target: T1, Serine/threonine-protein kinase TBK1 (Homo sapiens) (UniProt Q9UHD2); assay: Inhibition of TBK1 (unknown origin) at 1 uM incubated for 30 mins in presence of [gamma-33P]ATP by multidrop micro reagent based assay relative to control; values are per cent of control
T1 sequence (whole entry): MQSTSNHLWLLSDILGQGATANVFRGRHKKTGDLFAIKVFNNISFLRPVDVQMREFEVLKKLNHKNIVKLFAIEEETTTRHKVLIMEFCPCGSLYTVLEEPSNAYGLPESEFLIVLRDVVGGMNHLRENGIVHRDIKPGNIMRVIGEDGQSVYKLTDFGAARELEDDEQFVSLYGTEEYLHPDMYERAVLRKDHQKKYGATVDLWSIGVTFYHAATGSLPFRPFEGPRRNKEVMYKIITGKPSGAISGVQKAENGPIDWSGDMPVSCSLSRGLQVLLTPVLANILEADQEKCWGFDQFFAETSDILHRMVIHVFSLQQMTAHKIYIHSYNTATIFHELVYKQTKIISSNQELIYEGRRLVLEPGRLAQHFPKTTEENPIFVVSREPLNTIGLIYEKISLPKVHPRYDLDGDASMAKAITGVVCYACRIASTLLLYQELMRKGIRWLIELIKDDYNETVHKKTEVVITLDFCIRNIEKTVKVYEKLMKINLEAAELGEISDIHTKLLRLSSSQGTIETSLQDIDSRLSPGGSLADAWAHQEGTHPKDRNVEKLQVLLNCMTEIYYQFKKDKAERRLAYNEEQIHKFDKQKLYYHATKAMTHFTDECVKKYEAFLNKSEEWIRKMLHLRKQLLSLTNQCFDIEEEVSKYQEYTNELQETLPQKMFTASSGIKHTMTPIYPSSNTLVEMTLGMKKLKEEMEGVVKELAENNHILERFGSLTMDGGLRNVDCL

[6] = target: Calcium/calmodulin-dependent protein kinase kinase 2 (Homo sapiens) (UniProt Q96RR4); assay: Inhibition of CaMKKbeta (unknown origin) at 1 uM incubated for 30 mins in presence of [gamma-33P]ATP by multidrop micro reagent based assay relative to control; values are per cent of control
[7] = target: Tyrosine-protein kinase BTK (Homo sapiens) (UniProt Q06187); assay: Inhibition of BTK (unknown origin) at 1 uM incubated for 30 mins in presence of [gamma-33P]ATP by multidrop micro reagent based assay relative to control
[8] = target: Leucine-rich repeat serine/threonine-protein kinase 2 (Homo sapiens, UniProt Q5S007, G2019S); assay: Inhibition of GST-tagged LRRK2 G2019S mutant (1326 to 2527 residues) (unknown origin) using peptide as substrate incubated for 15 mins in presence of ATP by immunoblotting analysis
[9] = target: Ephrin type-A receptor 2 (Homo sapiens) (UniProt P29317); assay: Inhibition of EPH A2 (unknown origin) at 1 uM incubated for 30 mins in presence of [gamma-33P]ATP by multidrop micro reagent based assay relative to control; values are per cent of control
[10] = target: T2, Inhibitor of nuclear factor kappa-B kinase subunit beta (Homo sapiens) (UniProt O14920); assay: Inhibition of IKKbeta (unknown origin) at 1 uM incubated for 30 mins in presence of [gamma-33P]ATP by multidrop micro reagent based assay relative to control; values are per cent of control
T2 sequence (whole entry): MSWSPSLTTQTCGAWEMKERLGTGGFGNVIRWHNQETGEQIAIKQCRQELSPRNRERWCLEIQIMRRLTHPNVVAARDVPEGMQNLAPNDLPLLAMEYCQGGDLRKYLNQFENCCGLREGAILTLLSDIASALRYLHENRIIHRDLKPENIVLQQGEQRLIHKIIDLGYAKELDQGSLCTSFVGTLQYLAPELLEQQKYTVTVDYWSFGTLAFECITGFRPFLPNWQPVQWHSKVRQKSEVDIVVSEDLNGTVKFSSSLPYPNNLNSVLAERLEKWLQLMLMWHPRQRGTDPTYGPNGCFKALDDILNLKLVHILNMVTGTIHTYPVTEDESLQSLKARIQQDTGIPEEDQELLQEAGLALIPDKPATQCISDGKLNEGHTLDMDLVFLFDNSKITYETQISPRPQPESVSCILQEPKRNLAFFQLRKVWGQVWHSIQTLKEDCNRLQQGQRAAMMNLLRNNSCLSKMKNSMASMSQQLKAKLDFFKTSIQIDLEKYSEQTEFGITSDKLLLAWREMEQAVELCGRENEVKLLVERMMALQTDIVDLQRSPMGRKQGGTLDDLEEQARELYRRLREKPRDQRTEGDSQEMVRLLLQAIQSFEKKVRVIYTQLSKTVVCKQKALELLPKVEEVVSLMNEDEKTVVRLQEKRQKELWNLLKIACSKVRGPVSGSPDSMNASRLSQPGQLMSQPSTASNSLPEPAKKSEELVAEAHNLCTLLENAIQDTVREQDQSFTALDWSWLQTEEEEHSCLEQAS

[11] = target: Mitogen-activated protein kinase 14 (Homo sapiens) (UniProt Q16539); assay: Inhibition of p38alpha MAPK (unknown origin) at 1 uM incubated for 30 mins in presence of [gamma-33P]ATP by multidrop micro reagent based assay relative to control; values are per cent of control
Chain of Mitogen-activated protein kinase 14 (Homo sapiens) (Q16539 whole entry): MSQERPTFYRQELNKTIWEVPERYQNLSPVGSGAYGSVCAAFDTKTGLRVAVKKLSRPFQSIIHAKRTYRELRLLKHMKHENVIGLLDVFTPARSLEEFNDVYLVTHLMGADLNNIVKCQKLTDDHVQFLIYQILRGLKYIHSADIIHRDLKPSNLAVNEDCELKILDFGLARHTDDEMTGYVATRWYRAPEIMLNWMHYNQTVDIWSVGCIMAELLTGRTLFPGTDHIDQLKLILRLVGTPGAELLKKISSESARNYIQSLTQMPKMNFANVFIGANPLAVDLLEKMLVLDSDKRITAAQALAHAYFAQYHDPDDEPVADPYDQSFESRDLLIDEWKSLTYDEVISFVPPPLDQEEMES

Chain of Ribosomal protein S6 kinase alpha-5 (Homo sapiens) (O75582 whole entry, looked up): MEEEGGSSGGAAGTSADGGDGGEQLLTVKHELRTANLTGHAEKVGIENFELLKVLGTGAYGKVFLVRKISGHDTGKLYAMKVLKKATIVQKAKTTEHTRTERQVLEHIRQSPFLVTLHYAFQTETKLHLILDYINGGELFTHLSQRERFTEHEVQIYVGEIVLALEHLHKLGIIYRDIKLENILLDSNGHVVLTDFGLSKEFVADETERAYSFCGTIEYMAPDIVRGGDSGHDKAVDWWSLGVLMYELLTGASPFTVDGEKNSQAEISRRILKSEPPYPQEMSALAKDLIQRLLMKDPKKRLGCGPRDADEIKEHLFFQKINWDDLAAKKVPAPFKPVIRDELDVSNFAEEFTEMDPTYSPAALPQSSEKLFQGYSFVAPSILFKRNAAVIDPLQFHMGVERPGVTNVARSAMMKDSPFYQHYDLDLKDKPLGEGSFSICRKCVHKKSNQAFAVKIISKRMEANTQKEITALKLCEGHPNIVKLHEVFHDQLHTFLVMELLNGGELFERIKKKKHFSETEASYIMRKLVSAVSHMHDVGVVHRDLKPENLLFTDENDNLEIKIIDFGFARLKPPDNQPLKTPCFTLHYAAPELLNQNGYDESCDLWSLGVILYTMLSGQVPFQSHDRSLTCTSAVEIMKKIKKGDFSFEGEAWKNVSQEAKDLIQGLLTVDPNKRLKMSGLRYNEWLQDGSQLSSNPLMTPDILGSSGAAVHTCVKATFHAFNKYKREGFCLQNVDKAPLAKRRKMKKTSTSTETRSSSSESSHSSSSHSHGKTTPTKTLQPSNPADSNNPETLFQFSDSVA
Chain of Leucine-rich repeat serine/threonine-protein kinase 2 (Homo sapiens, UniProt Q5S007, G2019S) (Q5S007 whole entry G2019S, the tested form may be a part): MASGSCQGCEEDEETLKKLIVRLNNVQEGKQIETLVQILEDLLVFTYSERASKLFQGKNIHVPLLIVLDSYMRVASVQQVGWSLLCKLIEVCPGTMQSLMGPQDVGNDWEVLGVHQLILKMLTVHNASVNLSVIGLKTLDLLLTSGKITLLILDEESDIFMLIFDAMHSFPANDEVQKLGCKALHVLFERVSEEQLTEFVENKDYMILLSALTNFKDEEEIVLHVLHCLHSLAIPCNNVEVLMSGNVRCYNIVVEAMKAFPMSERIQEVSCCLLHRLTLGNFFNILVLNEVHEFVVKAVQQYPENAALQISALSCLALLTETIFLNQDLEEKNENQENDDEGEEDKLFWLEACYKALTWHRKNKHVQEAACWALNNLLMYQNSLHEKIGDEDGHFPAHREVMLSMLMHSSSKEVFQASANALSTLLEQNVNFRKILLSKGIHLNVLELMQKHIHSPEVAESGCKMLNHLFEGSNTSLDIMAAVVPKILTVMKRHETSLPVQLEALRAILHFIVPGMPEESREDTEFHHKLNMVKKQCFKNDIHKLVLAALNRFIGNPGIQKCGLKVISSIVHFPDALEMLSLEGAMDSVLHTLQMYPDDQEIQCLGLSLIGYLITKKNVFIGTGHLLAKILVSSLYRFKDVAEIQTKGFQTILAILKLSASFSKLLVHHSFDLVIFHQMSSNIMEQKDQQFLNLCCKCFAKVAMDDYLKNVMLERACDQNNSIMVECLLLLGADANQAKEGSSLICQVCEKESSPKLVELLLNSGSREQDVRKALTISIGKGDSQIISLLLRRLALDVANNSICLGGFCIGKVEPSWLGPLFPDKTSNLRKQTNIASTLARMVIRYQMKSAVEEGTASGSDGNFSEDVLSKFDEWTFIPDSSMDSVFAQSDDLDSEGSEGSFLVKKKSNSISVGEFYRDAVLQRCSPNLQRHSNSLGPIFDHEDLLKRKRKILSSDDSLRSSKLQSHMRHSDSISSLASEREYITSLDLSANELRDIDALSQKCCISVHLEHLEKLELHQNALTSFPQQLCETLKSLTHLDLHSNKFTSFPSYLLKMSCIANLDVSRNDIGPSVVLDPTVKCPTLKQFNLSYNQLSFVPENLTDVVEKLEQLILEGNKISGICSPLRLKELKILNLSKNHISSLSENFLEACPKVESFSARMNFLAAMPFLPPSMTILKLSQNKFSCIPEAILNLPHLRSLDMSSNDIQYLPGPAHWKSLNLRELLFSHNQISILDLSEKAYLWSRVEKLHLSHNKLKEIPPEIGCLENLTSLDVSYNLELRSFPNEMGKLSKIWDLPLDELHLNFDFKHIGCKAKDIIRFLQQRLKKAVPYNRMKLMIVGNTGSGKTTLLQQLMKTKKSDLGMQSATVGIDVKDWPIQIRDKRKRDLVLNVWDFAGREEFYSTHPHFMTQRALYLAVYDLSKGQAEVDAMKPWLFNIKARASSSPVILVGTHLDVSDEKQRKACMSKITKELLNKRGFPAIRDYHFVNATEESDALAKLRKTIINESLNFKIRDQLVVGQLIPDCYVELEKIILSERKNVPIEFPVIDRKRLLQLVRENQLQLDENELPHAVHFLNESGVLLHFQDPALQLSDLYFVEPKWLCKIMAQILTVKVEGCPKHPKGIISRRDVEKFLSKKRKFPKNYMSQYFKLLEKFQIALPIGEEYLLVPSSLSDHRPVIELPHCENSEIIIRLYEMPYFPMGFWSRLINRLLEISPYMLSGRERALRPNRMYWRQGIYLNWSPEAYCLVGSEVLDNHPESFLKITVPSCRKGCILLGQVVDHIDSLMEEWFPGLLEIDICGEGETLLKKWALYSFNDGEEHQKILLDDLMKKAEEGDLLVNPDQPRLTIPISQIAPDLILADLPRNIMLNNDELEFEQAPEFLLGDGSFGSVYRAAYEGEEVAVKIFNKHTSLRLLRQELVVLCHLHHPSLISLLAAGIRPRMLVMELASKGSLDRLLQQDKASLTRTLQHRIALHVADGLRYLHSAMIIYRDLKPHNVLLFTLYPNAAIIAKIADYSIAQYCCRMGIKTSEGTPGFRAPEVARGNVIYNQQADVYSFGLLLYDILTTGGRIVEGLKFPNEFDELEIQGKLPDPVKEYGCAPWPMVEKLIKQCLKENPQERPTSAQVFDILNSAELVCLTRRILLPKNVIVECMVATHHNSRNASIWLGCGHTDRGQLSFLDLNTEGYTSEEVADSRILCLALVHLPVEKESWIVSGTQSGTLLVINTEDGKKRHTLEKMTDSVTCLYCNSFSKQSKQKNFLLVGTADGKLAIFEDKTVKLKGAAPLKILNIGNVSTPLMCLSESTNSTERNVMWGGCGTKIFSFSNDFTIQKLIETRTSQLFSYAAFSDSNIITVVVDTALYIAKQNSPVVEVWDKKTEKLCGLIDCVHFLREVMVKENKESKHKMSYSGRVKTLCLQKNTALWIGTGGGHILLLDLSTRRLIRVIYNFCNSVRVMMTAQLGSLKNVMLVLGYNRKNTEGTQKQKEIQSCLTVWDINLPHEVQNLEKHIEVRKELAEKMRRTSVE
Chain of Calcium/calmodulin-dependent protein kinase kinase 2 (Homo sapiens) (Q96RR4 2-588 limits assumed): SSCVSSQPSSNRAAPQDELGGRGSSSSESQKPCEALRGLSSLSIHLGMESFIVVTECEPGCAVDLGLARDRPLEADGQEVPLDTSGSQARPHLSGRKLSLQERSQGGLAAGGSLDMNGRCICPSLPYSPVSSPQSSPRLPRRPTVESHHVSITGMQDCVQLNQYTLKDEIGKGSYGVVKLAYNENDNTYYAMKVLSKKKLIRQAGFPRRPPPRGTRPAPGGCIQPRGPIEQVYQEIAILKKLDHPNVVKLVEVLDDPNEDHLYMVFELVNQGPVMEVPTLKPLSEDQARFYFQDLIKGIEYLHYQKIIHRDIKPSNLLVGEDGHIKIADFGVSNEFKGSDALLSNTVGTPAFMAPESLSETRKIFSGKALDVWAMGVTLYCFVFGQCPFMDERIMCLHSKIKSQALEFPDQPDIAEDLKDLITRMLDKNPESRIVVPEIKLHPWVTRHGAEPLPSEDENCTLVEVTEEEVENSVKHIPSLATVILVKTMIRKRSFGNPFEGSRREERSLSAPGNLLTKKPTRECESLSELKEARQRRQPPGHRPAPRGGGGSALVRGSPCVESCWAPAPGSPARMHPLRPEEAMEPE
Chain of Leucine-rich repeat serine/threonine-protein kinase 2 (Homo sapiens, UniProt Q5S007) (Q5S007 whole entry): as the sequence (Q5S007 whole entry G2019S, the tested form may be a part) above, with S2019G counted along it
Chain of Serine/threonine-protein kinase Chk2 (Homo sapiens) (O96017 whole entry): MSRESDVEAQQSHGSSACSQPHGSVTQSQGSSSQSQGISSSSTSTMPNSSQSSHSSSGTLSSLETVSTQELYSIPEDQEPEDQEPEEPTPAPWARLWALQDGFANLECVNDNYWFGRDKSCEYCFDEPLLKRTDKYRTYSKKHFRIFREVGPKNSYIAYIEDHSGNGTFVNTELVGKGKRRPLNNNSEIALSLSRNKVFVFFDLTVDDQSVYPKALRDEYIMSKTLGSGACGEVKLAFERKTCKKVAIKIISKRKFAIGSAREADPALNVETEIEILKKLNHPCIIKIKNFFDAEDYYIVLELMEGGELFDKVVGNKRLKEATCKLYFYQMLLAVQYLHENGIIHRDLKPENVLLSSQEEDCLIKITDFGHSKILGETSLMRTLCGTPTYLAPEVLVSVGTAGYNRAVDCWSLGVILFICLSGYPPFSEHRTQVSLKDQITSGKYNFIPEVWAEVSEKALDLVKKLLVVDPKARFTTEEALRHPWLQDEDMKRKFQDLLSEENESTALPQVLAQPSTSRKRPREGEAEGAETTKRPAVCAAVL

SMILES | inhibition [1] | residual activity [2] [%] | residual activity [3] [%] | residual activity [4] [%] | residual activity [5] [%] | residual activity [6] [%] | inhibition [7] [%] | IC50 [8] [nM] | residual activity [9] [%] | residual activity [10] [%] | residual activity [11] [%]
CCN(CC)CCNC(=O)c1c(C)[nH]c(/C=C2\C(=O)Nc3ccc(F)cc32)c1C | inactive | 60 | 5 | 17 | 54 | 39 | – | – | – | – | –
C[C@@H](N)[C@H]1CC[C@H](C(=O)Nc2ccncc2)CC1 | inactive | – | – | – | – | – | – | – | – | – | –
CC1=C(C(=O)Nc2cc3cn[nH]c3cc2F)C(c2ccc(C(F)(F)F)cc2)CC(=O)N1 (stereo not given) | inactive | 20 | 102 | 83 | 101 | 100 | 66 | > 100000 | 105 | 97 | 103
O=S(=O)(c1cccc2cnccc12)N1CCCNCC1 [FASUDIL] | – | – | – | – | – | – | – | > 30000 | – | – | –
Cc1cncc2cccc(S(=O)(=O)N3CCCNC[C@@H]3C)c12 | inactive | 39 | 44 | 70 | 98 | 81 | 82 | 150 | 49 | 100 | 109
CCn1c(-c2nonc2N)nc2cnc(Oc3cccc(NC(=O)c4ccc(OCCN5CCOCC5)cc4)c3)cc21 [GSK-269962A] | inactive | 1 | – | 44 | 77 | 98 | 107 | 2300 | 108 | 83 | 108
